Laboratory results: ChEMBL document CHEMBL4261499, “Chiral disubstituted piperidinyl ureas: a class of dual diacylglycerol lipase-α and ABHD6 inhibitors” (Medchemcomm, 2017)

Experiments:
[1] = target: T1, Diacylglycerol lipase-alpha (Homo sapiens, UniProt Q9Y4D2); assay: Inhibition of recombinant human DAGLalpha expressed in HEK293 cells using PNP-butyrate as substrate pretreated for 20 to 30 mins followed by substrate addition measured every 60 secs for 20 mins by colorimetric method; format: cell-based
T1 sequence (Q9Y4D2 whole entry): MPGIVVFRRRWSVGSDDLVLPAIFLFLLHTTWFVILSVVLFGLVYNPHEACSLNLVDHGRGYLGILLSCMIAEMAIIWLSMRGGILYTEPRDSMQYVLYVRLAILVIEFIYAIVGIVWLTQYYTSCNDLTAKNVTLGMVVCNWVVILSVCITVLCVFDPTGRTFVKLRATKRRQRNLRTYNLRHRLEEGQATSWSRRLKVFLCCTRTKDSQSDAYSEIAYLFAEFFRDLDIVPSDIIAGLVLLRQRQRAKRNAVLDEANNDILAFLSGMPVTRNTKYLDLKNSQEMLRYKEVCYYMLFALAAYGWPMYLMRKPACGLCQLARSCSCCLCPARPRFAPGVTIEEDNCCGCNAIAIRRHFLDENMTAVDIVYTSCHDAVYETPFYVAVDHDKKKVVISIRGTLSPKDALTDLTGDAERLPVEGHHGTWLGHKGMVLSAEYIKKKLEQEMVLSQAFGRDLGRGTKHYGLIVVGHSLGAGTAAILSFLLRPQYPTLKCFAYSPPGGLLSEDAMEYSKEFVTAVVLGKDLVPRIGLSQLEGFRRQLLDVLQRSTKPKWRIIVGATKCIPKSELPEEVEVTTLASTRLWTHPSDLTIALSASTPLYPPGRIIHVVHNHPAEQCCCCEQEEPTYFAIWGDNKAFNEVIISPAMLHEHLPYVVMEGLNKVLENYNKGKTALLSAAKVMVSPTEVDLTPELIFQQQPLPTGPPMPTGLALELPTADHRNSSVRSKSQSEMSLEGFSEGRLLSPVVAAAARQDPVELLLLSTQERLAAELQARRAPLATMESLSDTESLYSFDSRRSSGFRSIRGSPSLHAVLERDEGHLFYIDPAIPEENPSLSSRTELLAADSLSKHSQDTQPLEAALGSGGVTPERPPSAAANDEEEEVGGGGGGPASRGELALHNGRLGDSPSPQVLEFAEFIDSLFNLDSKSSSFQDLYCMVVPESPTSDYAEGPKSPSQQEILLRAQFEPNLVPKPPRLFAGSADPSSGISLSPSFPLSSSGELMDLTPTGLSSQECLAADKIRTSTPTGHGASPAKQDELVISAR
How it was run: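 Membrane fraction from HEK293T cells transiently transfected with human DAGLα (PEI transfection, harvested at 72 h). Membranes used at 0.05 μg μL-1 final protein in 50 mM HEPES pH 7.2. Colorimetric readout of para-nitrophenylbutyrate hydrolysis. pIC50 ± SEM.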

[2] = target: T2, Monoacylglycerol lipase ABHD6 (Homo sapiens, UniProt Q9BV23); assay: Inhibition of recombinant human ABHD6 expressed in HEK293 cells by AmplifuTM red dye based fluorescence assay; format: cell-based
T2 sequence (Q9BV23 whole entry): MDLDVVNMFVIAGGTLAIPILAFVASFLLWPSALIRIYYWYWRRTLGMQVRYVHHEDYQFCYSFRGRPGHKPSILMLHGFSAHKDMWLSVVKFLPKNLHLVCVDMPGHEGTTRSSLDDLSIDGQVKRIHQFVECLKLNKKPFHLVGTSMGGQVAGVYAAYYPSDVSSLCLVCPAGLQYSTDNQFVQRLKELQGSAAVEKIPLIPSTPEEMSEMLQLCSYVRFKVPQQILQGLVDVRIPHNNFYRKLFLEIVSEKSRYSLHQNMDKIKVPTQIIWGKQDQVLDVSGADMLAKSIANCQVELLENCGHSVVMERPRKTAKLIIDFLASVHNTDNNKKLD
How it was run: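 Membranes from transiently transfected HEK293T cells expressing human ABHD6, 40 μg mL-1 final protein. Real-time coupled fluorescence assay with natural substrate 2-AG (25 μM). Glycerol released is detected via glycerol kinase, glycerol-3-phosphate oxidase and HRP (0.2 U mL-1 each), 0.125 mM ATP and 10 μM Amplifu Red. Assay contains 5% DMSO and 0.5% acetonitrile. pIC50 ± SEM.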

[3] = target: T3, Diacylglycerol lipase-alpha (Mus musculus) (UniProt Q6WQJ1); assay: Inhibition of MB064 labelling of DAGLalpha in mouse brain homogenates at 10 uM pretreated for 30 mins followed by MB064 addition and measured after 20 mins by activity based protein profiling assay relative to control; format: tissue-based
T3 sequence (whole entry): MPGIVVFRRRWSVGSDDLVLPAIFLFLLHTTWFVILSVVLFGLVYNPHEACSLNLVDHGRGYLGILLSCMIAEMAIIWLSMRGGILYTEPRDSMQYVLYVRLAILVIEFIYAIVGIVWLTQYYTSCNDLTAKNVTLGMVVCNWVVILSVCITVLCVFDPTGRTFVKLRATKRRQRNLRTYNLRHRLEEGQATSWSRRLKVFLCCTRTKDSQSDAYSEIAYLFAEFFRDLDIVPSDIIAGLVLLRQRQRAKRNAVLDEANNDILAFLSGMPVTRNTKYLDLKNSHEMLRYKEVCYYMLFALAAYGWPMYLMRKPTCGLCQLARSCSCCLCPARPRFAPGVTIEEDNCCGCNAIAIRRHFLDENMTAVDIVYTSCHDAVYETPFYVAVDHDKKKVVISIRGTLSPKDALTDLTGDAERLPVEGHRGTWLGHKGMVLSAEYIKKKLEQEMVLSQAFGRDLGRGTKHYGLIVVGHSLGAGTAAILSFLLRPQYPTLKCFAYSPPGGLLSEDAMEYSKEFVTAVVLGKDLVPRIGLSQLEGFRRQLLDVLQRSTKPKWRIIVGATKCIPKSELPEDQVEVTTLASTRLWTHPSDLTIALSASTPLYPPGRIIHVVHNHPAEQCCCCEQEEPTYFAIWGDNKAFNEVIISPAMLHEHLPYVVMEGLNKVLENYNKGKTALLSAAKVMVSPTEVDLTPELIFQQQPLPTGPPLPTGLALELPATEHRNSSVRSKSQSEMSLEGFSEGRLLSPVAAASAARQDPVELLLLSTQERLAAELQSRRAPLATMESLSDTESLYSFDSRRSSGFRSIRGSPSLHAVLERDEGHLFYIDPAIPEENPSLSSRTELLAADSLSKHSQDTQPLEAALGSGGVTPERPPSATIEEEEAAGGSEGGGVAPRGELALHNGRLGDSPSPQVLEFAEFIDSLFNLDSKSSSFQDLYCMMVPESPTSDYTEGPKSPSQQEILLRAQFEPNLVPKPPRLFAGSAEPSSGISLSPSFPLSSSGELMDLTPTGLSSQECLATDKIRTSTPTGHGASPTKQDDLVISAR
How it was run: (§1)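 Mouse brain membrane proteome preincubated 30 min with inhibitor (10 μM), then labelled with MB064 probe (0.25 μM, 20 min). Readout by gel-based competitive ABPP. Band intensities corrected for protein loading per lane from Coomassie staining. Means ± SEM, n = 3.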

[4] = target: T4, Monoacylglycerol lipase ABHD6 (Mus musculus) (UniProt Q8R2Y0); assay: Inhibition of MB064 labelling of ABHD6 in mouse brain homogenates at 10 uM pretreated for 30 mins followed by MB064 addition and measured after 20 mins by activity based protein profiling assay relative to control; format: tissue-based; how it was run: as §1
T4 sequence (whole entry): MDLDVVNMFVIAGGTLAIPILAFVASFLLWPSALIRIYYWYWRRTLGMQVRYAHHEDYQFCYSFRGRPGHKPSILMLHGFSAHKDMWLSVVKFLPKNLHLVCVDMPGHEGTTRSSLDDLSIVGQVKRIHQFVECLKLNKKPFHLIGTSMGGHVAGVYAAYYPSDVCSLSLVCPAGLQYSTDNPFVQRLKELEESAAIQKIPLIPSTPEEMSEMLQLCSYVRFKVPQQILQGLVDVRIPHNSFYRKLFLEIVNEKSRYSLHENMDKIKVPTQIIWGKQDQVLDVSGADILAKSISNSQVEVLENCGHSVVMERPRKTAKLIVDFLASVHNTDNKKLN

**Q.** What does the source list for `O=C(N1C[C@H](O)C=C[C@H]1COCc1ccccc1)n1cc(-c2ccc(-c3ccccc3)cc2)nn1`?
**A.** IC50 [1]: > 10000 nM; IC50 [2]: 316 nM; inhibition [3]: 5%; inhibition [4]: 50%

**Q.** Which results are given for `O=C(N1CCC=C[C@H]1COCc1ccccc1)n1cc(-c2ccc(-c3ccccc3)cc2)nn1`?
**A.** IC50 [1]: 1260 nM; IC50 [2]: 100 nM; inhibition [3]: 30%; inhibition [4]: 84%

**Q.** With `O=C(N1CCCC[C@@H]1Cc1ccccc1)n1cc(-c2ccc(-c3ccccc3)cc2)nn1` as the molecule, how does the inhibition [3] read?
**A.** 99%

**Q.** And the inhibition [4]?
**A.** 95%

**Q.** Which results are given for `O=C(N1C[C@H](O)C=C[C@@H]1Cc1ccccc1)n1cc(-c2ccc(-c3ccccc3)cc2)nn1`?
**A.** IC50 [1]: 15.8 nM; IC50 [2]: 3.16 nM; inhibition [3]: 92%; inhibition [4]: 96%

**Q.** With `O=C(N1CC=C[C@@H](O)[C@@H]1COCc1ccccc1)n1cc(-c2ccc(-c3ccccc3)cc2)nn1` as the molecule, how does the IC50 [1] read?
**A.** > 10000 nM

**Q.** And the IC50 [2]?
**A.** 794 nM

**Q.** What about the inhibition [3] of the same molecule?
**A.** 6%

**Q.** What about the inhibition [4] of the same molecule?
**A.** 18%

**Q.** `O=C(N1CCC=C[C@@H]1Cc1ccccc1)n1cc(-c2ccc(-c3ccccc3)cc2)nn1` was tested. Which IC50 [1] did it give?
**A.** 0.794 nM

**Q.** What about the IC50 [2] of the same molecule?
**A.** 2.51 nM

**Q.** What about the inhibition [3] of the same molecule?
**A.** 99%

**Q.** And the inhibition [4]?
**A.** 96%

**Q.** `O=C(N1C[C@H](O)C=C[C@@H]1COCc1ccccc1)n1cc(-c2ccc(-c3ccccc3)cc2)nn1` was tested. Which IC50 [1] did it give?
**A.** 25.1 nM

**Q.** What about the IC50 [2] of the same molecule?
**A.** 5.01 nM

**Q.** And the inhibition [3]?
**A.** 87%

**Q.** What about the inhibition [4] of the same molecule?
**A.** 95%

**Q.** What does the source list for `O=C(N1CC=C[C@@H](O)[C@H]1COCc1ccccc1)n1cc(-c2ccc(-c3ccccc3)cc2)nn1`?
**A.** IC50 [1]: > 10000 nM; IC50 [2]: 251 nM; inhibition [3]: 18%; inhibition [4]: 83%

**Q.** What does the source list for `O=C(N1CCC=C[C@@H]1COCc1ccccc1)n1cnc(-c2ccc(-c3ccccc3)cc2)c1`?
**A.** IC50 [1]: > 10000 nM; IC50 [2]: > 10000 nM

**Q.** With `O=C(Oc1ccc([N+](=O)[O-])cc1)N1CCC=C[C@@H]1COCc1ccccc1` as the molecule, how does the IC50 [1] read?
**A.** > 10000 nM

**Q.** And the IC50 [2]?
**A.** > 10000 nM

**Q.** What does the source list for `O=C(N1CCC=C[C@@H]1COCc1ccccc1)n1ccc(-c2ccc(-c3ccccc3)cc2)n1`?
**A.** IC50 [1]: > 10000 nM; IC50 [2]: > 10000 nM; inhibition [4]: -3%

**Q.** `O=C(N1CCC=C[C@@H]1COCc1ccccc1)n1cnc(-c2ccc(-c3ccccc3)cc2)n1` was tested. Which IC50 [1] did it give?
**A.** > 10000 nM

**Q.** And the IC50 [2]?
**A.** > 10000 nM

**Q.** And the inhibition [3]?
**A.** 0%

**Q.** With `O=C(N1CCC=C[C@@H]1COCc1ccccc1)n1cnc(-c2ccc(Br)cc2)c1` as the molecule, how does the IC50 [1] read?
**A.** > 10000 nM

**Q.** What about the IC50 [2] of the same molecule?
**A.** > 10000 nM

**Q.** And the inhibition [3]?
**A.** -9%

**Q.** How did the IC50 [1] turn out when `O=C(N1CCC=C[C@H]1Cc1ccccc1)n1cc(-c2ccc(-c3ccccc3)cc2)nn1` was run?
**A.** 79.4 nM

**Q.** What about the IC50 [2] of the same molecule?
**A.** 25.1 nM

**Q.** And the inhibition [3]?
**A.** 83%

**Q.** And the inhibition [4]?
**A.** 90%

**Q.** What does the source list for `O=C(N1CCC=C[C@@H]1COCc1ccccc1)n1ccc(-c2ccc(Br)cc2)n1`?
**A.** IC50 [1]: > 10000 nM; IC50 [2]: > 10000 nM; inhibition [3]: -3%; inhibition [4]: -3%
